Consider three compounds from ChEMBL document CHEMBL1949512, “RO4383596, an orally active KDR, FGFR, and PDGFR inhibitor: synthesis and biological evaluation” (Bioorg Med Chem, 2005).

Test [1] deals with Fibroblast growth factor receptor (Homo sapiens, UniProt P22607+P11362+P22455+P21802). In words: Inhibition of human recombinant GST-tagged intracellular domain of FGFR using biotin-EEEEYFELV as substrate by HTRF assay. In general terms: In TR-FRET formats the signal depends on donor and acceptor labels being close together.
In test [2] the target is T1, Vascular endothelial growth factor receptor 2 (Homo sapiens, UniProt P35968). As to the kind of experiment: Inhibition of human recombinant EE-tagged intracellular domain of KDR using biotin-EEEEYFELVAKKKK as substrate by HTRF assay.
Test [3] addresses Epidermal growth factor receptor (Homo sapiens, UniProt P00533). As to the kind of experiment: Inhibition of human recombinant His-tagged intracellular domain of EGFR using biotin-EEEEYFELV as substrate by HTRF assay.
Test [4] has as its target Platelet-derived growth factor receptor (Homo sapiens, UniProt P09619+P16234). In words: Inhibition of human recombinant His-tagged intracellular domain of PDGFR using biotin-EEEEYFELV as substrate by HTRF assay.
Test [5] deals with T1, Vascular endothelial growth factor receptor 2. As to the kind of experiment: Inhibition of KDR in HUVEC assessed as AKT phosphorylation by Western blot analysis. In outline:
(§1)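 HUVECs at passages 2–4 were grown to 70% confluency and serum-starved 18 h in EBM-2 with 1.0% HI-FBS. Compound was added 1 h before 50 ng/mL rhVEGF. Cells were lysed on ice 5 min after stimulation and lysates immunoblotted, with actin used to normalize loading.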
For orientation: Immunoblotting shows a protein as a band on a membrane.

Test [6] has the same target. As to the kind of experiment: Inhibition of KDR in HUVEC assessed as ERK1/2 phosphorylation by Western blot analysis. The method in brief: as §1
Test [7] has the same target. As to the kind of experiment: Inhibition of KDR autophosphorylation in HUVEC by Western blot analysis. The method in brief:
as §1

T1 sequence (P35968 whole entry, the tested form may be a part): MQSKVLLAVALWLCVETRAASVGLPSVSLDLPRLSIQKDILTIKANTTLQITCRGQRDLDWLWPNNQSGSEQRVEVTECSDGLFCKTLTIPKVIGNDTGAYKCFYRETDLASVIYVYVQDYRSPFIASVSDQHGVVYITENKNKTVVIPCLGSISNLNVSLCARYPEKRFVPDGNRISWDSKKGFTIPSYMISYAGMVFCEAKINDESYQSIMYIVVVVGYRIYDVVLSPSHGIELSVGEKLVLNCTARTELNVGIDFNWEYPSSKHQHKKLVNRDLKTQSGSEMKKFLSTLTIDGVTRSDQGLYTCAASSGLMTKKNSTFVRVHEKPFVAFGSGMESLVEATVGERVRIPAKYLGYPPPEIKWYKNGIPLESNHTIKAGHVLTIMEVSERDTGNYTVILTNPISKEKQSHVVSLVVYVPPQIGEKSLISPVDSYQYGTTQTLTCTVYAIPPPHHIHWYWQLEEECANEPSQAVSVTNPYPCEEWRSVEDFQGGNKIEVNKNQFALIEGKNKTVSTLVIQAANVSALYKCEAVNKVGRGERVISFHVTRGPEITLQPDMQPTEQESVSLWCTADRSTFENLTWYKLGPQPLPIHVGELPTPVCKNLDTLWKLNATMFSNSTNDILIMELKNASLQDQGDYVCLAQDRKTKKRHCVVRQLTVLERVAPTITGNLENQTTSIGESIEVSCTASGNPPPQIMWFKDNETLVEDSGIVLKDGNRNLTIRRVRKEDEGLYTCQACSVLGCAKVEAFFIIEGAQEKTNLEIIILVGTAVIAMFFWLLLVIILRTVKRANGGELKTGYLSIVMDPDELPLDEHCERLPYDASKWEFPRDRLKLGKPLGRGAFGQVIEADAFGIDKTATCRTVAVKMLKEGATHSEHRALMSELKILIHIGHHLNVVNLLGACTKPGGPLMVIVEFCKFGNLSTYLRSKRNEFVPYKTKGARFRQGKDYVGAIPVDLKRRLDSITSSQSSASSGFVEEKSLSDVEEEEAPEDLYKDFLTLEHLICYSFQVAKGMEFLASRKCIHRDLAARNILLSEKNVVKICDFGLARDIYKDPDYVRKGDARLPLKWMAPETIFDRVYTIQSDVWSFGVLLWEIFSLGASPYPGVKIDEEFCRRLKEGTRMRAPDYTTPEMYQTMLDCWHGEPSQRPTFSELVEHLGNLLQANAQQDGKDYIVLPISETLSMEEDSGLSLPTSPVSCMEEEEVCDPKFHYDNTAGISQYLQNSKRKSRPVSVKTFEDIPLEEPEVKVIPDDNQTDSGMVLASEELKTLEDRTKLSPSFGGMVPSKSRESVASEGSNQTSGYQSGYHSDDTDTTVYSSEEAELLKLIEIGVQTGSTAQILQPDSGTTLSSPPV
Chain of Epidermal growth factor receptor (P00533 whole entry, the tested form may be a part): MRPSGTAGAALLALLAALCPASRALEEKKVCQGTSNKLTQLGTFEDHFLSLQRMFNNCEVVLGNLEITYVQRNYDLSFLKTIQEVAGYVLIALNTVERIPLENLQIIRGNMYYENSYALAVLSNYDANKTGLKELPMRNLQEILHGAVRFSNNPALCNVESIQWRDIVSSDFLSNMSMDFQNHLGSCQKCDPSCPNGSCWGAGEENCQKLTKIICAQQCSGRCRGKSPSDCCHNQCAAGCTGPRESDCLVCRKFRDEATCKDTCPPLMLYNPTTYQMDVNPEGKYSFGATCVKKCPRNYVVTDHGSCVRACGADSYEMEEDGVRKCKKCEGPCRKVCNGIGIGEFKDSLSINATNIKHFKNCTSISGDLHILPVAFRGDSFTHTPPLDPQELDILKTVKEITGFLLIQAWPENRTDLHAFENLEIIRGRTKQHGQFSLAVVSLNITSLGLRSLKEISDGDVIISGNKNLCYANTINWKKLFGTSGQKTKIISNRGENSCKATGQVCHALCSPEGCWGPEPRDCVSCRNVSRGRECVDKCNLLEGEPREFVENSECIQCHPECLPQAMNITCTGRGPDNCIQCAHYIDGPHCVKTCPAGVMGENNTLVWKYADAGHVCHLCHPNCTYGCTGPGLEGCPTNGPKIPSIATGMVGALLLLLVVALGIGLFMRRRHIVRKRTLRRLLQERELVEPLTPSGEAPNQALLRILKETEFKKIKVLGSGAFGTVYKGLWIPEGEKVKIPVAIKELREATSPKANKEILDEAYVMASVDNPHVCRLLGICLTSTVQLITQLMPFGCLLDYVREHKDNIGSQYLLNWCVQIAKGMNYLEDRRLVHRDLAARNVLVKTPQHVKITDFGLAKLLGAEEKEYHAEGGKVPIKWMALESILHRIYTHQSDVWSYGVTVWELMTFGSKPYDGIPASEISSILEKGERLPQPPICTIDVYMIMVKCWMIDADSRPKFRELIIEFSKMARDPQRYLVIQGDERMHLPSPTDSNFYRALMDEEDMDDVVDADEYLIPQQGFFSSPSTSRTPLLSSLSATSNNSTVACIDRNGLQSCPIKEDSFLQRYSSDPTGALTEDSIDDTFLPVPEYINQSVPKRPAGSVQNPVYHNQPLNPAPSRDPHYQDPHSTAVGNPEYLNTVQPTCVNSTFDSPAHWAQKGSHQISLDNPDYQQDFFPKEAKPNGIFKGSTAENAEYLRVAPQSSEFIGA

In the case of `COc1ccc(N2Cc3cnc(Nc4ccccc4)nc3N([C@@H]3CC[C@@H](O)C3)C2=O)cc1`, the half-inhibitory concentration (IC50) in test [1] was 35 nM; in test [2], 12 nM; in test [3], 239 nM; in test [4], 28 nM.
For `COc1ccc(N2Cc3cnc(Nc4ccccc4)nc3N([C@H]3CC[C@H](O)C3)C2=O)cc1`, the concentration for half-maximal inhibition (IC50) stood at 37 nM in test [1], 15 nM in test [2], 365 nM in test [3] and 33 nM in test [4].
Take `COc1ccc(N2Cc3cnc(Nc4ccccc4)nc3N([C@@H]3CC[C@@H](O)C3)C2=O)cc1` (racemic): the inhibition entry in test [5], in test [6] and in test [7] was “Dose-dependent effect” each time.

One may read the IC50 as the concentration that gives 50% inhibition.
